PRMT1 inh: PRMT1 (human) inhibition, primary screen; Q99873; recombinant PRMT1, activity-based probe fluorescence polarization; inhibition, % at 2.79 µM; hit rate 1.3% among 370,000; AID 652257;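 active = inhibition above about 21% made by adding two undisclosed values, limit read from the data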
ABHD4 inh: ABHD4 (mouse) inhibition, primary FP screen | Q8VD66 | inhibition, % at 8.92 µM | hit rate 0.54% among 370,000 | purified mABHD4, FP-Rh probe fluorescence polarization;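 active = inhibition exceeding the mean over every tested compound plus 3 SD, cut at about 30% in these data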;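 also: 0% = plate median of compound wells and 100% = S159A mutant with DMSO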
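Assay system: mouse ABHD4 enzyme, wild type / Also added: fluorescent activity-based probe FP-Rh / Doses: single nominal dose of 8.92 µM, 0.89% DMSO final / Timing: 45 min compound pre-incubation plus 60 min probe step, 25 °C / Signal: FP readout, ex 525 nm / em 598 nm / Control set: S159A mutant/DMSO as 100%, compound-well median as 0%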
HTRA1 inh: blocks human HTRA1 serine peptidase; Q92743; recombinant HTRA1, FP-rhodamine activity-based probe, fluorescence polarization; inhibition, % at 5.96 µM; hit rate 0.5% among 340,000; AID 504803; in the data active = inhibition above about 36%;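 also: 0% = enzyme with DMSO and 100% = wells lacking enzyme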
JMJD2C inh: human JMJD2C demethylase inhibition; GST-JMJD2C(1-420) H3K9me3 demethylation, DELFIA europium; hit rate 0.069% among 330,000; Q9H3R0; inhibition, % at 2.35 µM;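 active = more than half of a compound's replicate wells show inhibition beyond 50%, single wells judged on their own value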;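 also: signal counts dimethyl H3K9 product captured on neutravidin plate; 0% = median of DMSO wells and 100% = 0.3 times that DMSO median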
SIAE inh: blocks human sialic acid acetylesterase; Q9HAT2; SIAE FP-Rh probe binding, fluorescence polarization; inhibition, % at 9.66 µM; hit rate 0.69% among 370,000;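 active = inhibition above a cutoff: mean of compounds within the control limits plus 3 SD of those, cut at about 17% in these data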;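 also: 0% = plate median of compound wells and 100% = probe without SIAE protein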
Target sequence (Q9HAT2 whole entry, looked up): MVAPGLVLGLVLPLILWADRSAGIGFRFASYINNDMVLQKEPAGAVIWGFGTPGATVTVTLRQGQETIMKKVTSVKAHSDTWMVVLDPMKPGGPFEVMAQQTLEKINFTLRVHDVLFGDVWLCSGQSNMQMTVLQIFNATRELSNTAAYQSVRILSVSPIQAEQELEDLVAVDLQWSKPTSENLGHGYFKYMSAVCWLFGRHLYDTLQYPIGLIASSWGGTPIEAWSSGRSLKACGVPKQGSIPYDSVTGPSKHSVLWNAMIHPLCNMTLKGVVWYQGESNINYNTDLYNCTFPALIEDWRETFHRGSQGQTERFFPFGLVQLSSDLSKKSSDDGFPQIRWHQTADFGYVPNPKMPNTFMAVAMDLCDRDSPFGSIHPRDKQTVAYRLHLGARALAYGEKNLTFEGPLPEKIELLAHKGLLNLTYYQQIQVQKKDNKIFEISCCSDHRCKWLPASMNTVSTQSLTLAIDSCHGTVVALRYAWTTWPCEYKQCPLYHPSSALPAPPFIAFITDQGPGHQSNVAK
ABHD4 confirm: ABHD4 (mouse) inhibition, FP confirmation; shares compounds with ABHD4 inh; purified mABHD4, FP-Rh probe fluorescence polarization; inhibition, % at 8.92 µM; hit rate 55% among 1,800; AID 720658;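 active = mean inhibition across replicates above the hit cutoff set in the primary screen, cut at about 30% in these data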;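 also: 0% = wild-type ABHD4 with DMSO and 100% = catalytically dead S159A mutant with DMSO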
* marks the source's active call; other numbers are inactive results; . = no result shown. This is a sample that favours compounds with a hit; in the whole collection about 2.4% have one here.

SMILES	PRMT1 inh	ABHD4 inh	HTRA1 inh	JMJD2C inh	SIAE inh	ABHD4 confirm
O=C(Nc1ccccc1Cl)c1cc(C2CCCN(C(=O)c3ccccc3)C2)on1 (stereo unspecified)	1	-4	.	.	0	.
COc1cccc(C2CC(c3cccc(NS(C)(=O)=O)c3)=NN2C(=O)c2ccccc2)c1OC (stereo unspecified)	0	34*	-8	6	-8	31*
N#Cc1ccccc1S(=O)(=O)N1CCN(CC(O)CN2CCOCC2)CC1 (stereo unspecified)	2	38*	1	12	6	12
Cc1ccccc1CN1CCCCC(NC(=O)c2ccccc2F)C1=O (stereo unspecified)	4	5	.	.	1	.
Cn1c(=O)cc(OCC(=O)N2CCN(c3ccccc3Cl)CC2)c2ccccc21	-1	6	.	.	8	.
O=C(O)c1ccc(CSc2ccccn2)cc1	-2	-4	6	-9	-1	.
O=C(O)c1cc(NN=C2c3ccccc3-c3ccccc32)ccc1Cl	6	39*	-17	42	2	45*
COC(=O)c1cc2c(c3c4cc(OC)ccc4n(S(=O)(=O)c4ccc(F)cc4)c13)C(=O)N(CC(C)C)C2	0	-1	.	.	0	.
CCOC(=O)N1CCN(C(=O)COc2cccc3c2CCN(Cc2ccc(F)cc2)C3=O)CC1	2	4	-11	-9	-1	.
CCc1ccccc1N=Nc1c(N)[nH]n(-c2ccccc2)c1=O	-2	34*	.	.	12	45*
COc1cccc(C=NN(C)c2c([N+](=O)[O-])cc(C(F)(F)F)cc2[N+](=O)[O-])c1O	0	45*	.	.	9	49*
CCOC(=O)[C@]12CCCC=C1N(CCC1=CCCCC1)C(=O)[C@H](CC(=O)NCc1cccs1)C2	-4	1	.	.	6	.
CCn1c(CSc2ncn[nH]2)nc2cc(C(=O)O)ccc21	-3	2	10	0	7	.
COC(=O)C1CN(Cc2ccc(Cl)cc2)CCS(=O)(=O)N1Cc1cn(Cc2ccc(C)cc2)nn1 (stereo unspecified)	-1	-3	.	.	0	.
COC(=O)C1=C(C)N(Cc2ccc(C(F)(F)F)cc2)C(=NCc2ccccc2)NC1c1cccc(F)c1 (stereo unspecified)	-4	34*	.	.	9	46*
NNc1nc2c(Cl)ccc(Cl)c2s1	0	39*	8	2	10	48*
CCC(C(=O)OCc1csc(CC(=O)Nc2ccccc2C)n1)c1ccccc1 (stereo unspecified)	-2	30*	-14	-5	-4	17
O=C(NNc1ccccn1)C(=O)NNS(=O)(=O)c1ccc(F)cc1	-2	36*	2	11	7	30*
C[C@H](O)[C@@H]1C(=O)N2CCc3ccc(-c4ccccc4)cc3[C@@H]2C[C@@H]1N(C)C(=S)Nc1ccc(F)cc1	3	9	-37	.	1	.
N=C1c2c(cc(=O)n3c2[nH]c2ccccc23)CN1CCN1CCOCC1	6	31*	26	5	13	13
CC(=O)Oc1cc2c3c(c1)/C(=C1/SC(=S)NC1=O)C(=O)N3C(C)(C)C=C2C	5	61*	29	0	6	101*
CCC(C)C(=O)Nc1nc(C)c(-c2csc(Nc3cc(OC)ccc3OC)n2)s1 (stereo unspecified)	3	38*	15	4	13	62*
O=C(O)C1Cn2c(nc3c(c2=O)C2(CCCC2)Cc2ccccc2-3)S1 (stereo unspecified)	-2	42*	4	-22	2	42*
O=C(N/N=C1\C/C(=N\NC(=O)c2ccncc2)c2ccccc21)c1ccncc1	6	39*	29	-41	7	29
O=C(NNc1ccccn1)C(=O)NNS(=O)(=O)c1ccc(Cl)cc1	-1	58*	6	-34	-2	55*
SMILES	PRMT1 inh	ABHD4 inh	HTRA1 inh	JMJD2C inh	SIAE inh	ABHD4 confirm
CC1(C)CC(=O)C(C=Nc2ccc(N)cc2)=C(O)C1	9	35*	26	10	11	-7
N#C/C(=C/c1ccc(F)cc1)S(=O)(=O)c1ccccc1	3	5	-9	18	1	.
C/C(=N\Nc1ccc(C(=O)O)cc1)c1ccc2c(c1)Nc1ccccc1S2	3	43*	35	21	16	77*
C/C(=N\NC(=O)c1ccc(-c2ccccc2)cc1)c1ccco1	5	1	-6	-8	-3	.
N#C/C(=C(/O)c1ccc(-c2cccc([N+](=O)[O-])c2)o1)c1nc2ccccc2s1	7	31*	4	-1	9	56*
COC(=O)C1=C(C)N(Cc2cccc(C(F)(F)F)c2)C(=NCc2ccc(OC)cc2)NC1c1cccc(C(F)(F)F)c1 (stereo unspecified)	0	31*	.	.	-4	41*
COc1cc(/C=N/NC(=O)C(Cc2c[nH]c3ccccc23)NC(=O)OCc2ccccc2)cc([N+](=O)[O-])c1O (stereo unspecified)	18	45*	30	4	64*	92*
CCOC(=O)CC[C@@]1(C(=O)OCC)C[C@@H](CC(=O)NCCCN2CCCC2=O)C(=O)N2CCCC=C21	5	0	.	.	5	.
Cc1csc(NC(=O)c2cccc(Cn3nc(C)c(Br)c3C)c2)n1	3	50*	-44	0	2	-6
COc1ccccc1-c1nnc2n1N=C(c1ccc3c(c1)OCO3)CS2	-4	2	.	.	3	.
COCCNC(=O)CN1C(=O)NC2(CCOc3ccccc32)C1=O (stereo unspecified)	-1	-1	2	7	-5	.
Cc1ccc(-n2c(SCC(=O)Nc3ccc(S(=O)(=O)Nc4cc(C)nc(C)n4)cc3)nnc2-c2ccc(C(C)(C)C)cc2)cc1	10	-49	.	.	-39	.
CCOC(=O)C1C[C@@H](O)C=CC1=O (stereo partly specified)	2	0	.	.	6	.
O=C(O)c1cccc(NN=C2c3ccccc3-c3ccccc32)c1	12	56*	-8	6	-8	49*
C[C@@H]1CCCCO[C@@H](CN(C)CC2CCCCC2)[C@@H](C)CN([C@H](C)CO)C(=O)c2cc(NC(=O)Nc3ccc4c(c3)OCO4)ccc2O1	3	9	.	.	16	.
O=C(O)c1ccc(NC(=O)c2ccc3c(c2)C(=O)N(c2ccccc2)C3=O)cc1	2	6	4	-5	-16	.
Cc1ccc(CN2C(=O)C(CC(C)C)Nc3ncnc(N4CCN(c5ccccn5)CC4)c32)cc1 (stereo unspecified)	-3	-15	-37	1	4	.
CCC(CO)Oc1cc(NCc2ccc(C(C)(C)C)cc2)c2ncn(C(C)C)c2c1 (stereo unspecified)	1	30*	14	7	4	34*
